Assay results as given in ChEMBL document CHEMBL4837210 (Eur J Med Chem, 2021).
Converted amounts (≈) assume the structure as drawn.

What was measured:
Bacillus pumilus [1] = experiment: Antibacterial activity against penicillin-susceptible Bacillus pumilus CMCC 63202 assessed as bacterial growth inhibition by broth dilution method; assay type: functional; details: time 24 hrs
Summary of the method: (§1)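 Broth microdilution in Mueller Hinton broth. A 0.5 McFarland suspension was diluted tenfold, giving an inoculum of 1.5 × 10⁷ cfu/mL. This was added to 2-fold serial compound dilutions from […]. Plates were incubated aerobically at 37 °C for 24 h. MIC was the lowest concentration with no visible turbidity.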

Pseudomonas aeruginosa = experiment: Antibacterial activity against penicillin-susceptible Pseudomonas aeruginosa ATCC27853 assessed as bacterial growth inhibition incubated for 24 hrs by CLSI protocol based broth microdilution method; assay type: functional
Streptococcus pyogenes [2] = experiment: Antibacterial activity against erythromycin-susceptible Streptococcus pyogenes clinical isolate 1 assessed as bacterial growth inhibition incubated for 24 hrs by CLSI protocol based broth microdilution method; assay type: functional
Bacillus subtilis [3] = experiment: Bactericidal activity against penicillin-susceptible Bacillus subtilis ATCC 9372 measured after 24 hrs by CLSI protocol based method; assay type: functional
Summary of the method: (§2)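 MBC followed on from the 24 h broth microdilution MIC plates. Aliquots from clear wells were spread on tryptic soy agar and incubated aerobically at 37 °C for 24 h. MBC was the minimum concentration giving no colonies.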

Bacillus subtilis [4] = experiment: Antibacterial activity against penicillin-susceptible Bacillus subtilis ATCC 9372 assessed as bacterial growth inhibition incubated for 24 hrs by CLSI protocol based broth microdilution method; assay type: functional
Streptococcus pyogenes [5] = experiment: Antibacterial activity against erythromycin-resistant Streptococcus pyogenes 2 assessed as bacterial growth inhibition incubated for 24 hrs by CLSI protocol based broth microdilution method; assay type: functional
[6] = test system: Staphylococcus epidermidis; experiment: Antibacterial activity against penicillin-resistant Staphylococcus epidermidis assessed as inhibition of bacterial growth measured by broth microdilution method; assay type: functional; details: time 24 hrs
Staphylococcus aureus [7] = experiment: Bactericidal activity against penicillin-resistant Staphylococcus aureus measured after 24 hrs by CLSI protocol based method; assay type: functional
Summary of the method: (§3)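 MBC after broth microdilution. After 24 h, aliquots from clear wells were plated on tryptic soy agar and incubated aerobically 24 h at 37 °C. MBC was the lowest concentration giving no colonies.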

Escherichia coli = experiment: Antibacterial activity against penicillin-susceptible Escherichia coli ATCC 25922 assessed as inhibition of bacterial growth measured by broth microdilution method; assay type: functional; details: time 24 hrs; summary of the method: as §1
Staphylococcus aureus [8] = experiment: Bactericidal activity against methicillin-resistant Staphylococcus aureus ATCC 43300 measured after 24 hrs by CLSI protocol based method; assay type: functional; summary of the method: as §3
Staphylococcus aureus [9] = experiment: Antibacterial activity against penicillin-resistant Staphylococcus aureus assessed as inhibition of bacterial growth measured by broth microdilution method; assay type: functional; details: time 24 hrs
Summary of the method: (§4)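 Broth microdilution MIC. A 0.5 McFarland suspension was diluted 10-fold and added at 1.5 × 10⁷ cfu/mL to 2-fold dilutions (0.125–64) in Mueller Hinton broth. Incubated aerobically 24 h at 37 °C. MIC was the lowest concentration with no visible turbidity.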

Staphylococcus aureus [10] = experiment: Antibacterial activity against Staphylococcus aureus assessed as inhibition of bacterial growth measured by broth microdilution method; assay type: functional; details: time 24 hrs; summary of the method: as §1
Staphylococcus aureus [11] = experiment: Ratio of MBC to MIC against penicillin-resistant Staphylococcus aureus; assay type: functional
Summary of the method: (§5)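 MBC/MIC ratio from the broth microdilution MIC (24 h, 37 °C, MH broth) and the MBC (clear wells subcultured on tryptic soy agar, 24 h). A ratio ≤4 is read as bactericidal per CLSI.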

Enterococcus faecalis [12] = experiment: Antibacterial activity against vancomycin-resistant Enterococcus faecalis ATCC 51299 assessed as bacterial growth inhibition incubated for 24 hrs by CLSI protocol based broth microdilution method; assay type: functional
[13] = biological target: T1, Cell division protein FtsZ (Escherichia coli K-12, UniProt P0A9A6); experiment: Inhibition of FtsZ in Escherichia coli assessed as disruption of Z ring formation
T1 sequence (P0A9A6 whole entry): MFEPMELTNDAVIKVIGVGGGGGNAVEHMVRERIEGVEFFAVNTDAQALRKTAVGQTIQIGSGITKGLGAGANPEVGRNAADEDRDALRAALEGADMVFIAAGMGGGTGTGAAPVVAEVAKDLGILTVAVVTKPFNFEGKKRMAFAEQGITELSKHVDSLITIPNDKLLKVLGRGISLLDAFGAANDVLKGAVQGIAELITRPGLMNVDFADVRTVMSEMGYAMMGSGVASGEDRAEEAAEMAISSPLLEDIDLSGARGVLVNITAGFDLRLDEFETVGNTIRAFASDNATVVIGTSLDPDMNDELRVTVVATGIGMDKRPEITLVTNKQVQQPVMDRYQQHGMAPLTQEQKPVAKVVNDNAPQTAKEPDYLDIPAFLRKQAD

Bacillus pumilus [14] = experiment: Bactericidal activity against penicillin-susceptible Bacillus pumilus CMCC 63202 measured after 24 hrs by CLSI protocol based method; assay type: functional; summary of the method: as §2
Bacillus pumilus [15] = experiment: Ratio of MBC to MIC against penicillin-susceptible Bacillus pumilus CMCC 63202; assay type: functional; summary of the method: as §5
Staphylococcus aureus [16] = experiment: Antibacterial activity against methicillin-resistant Staphylococcus aureus ATCC 43300 assessed as inhibition of bacterial growth by broth microdilution method; assay type: functional; details: time 24 hrs; summary of the method: as §4
[17] = test system: Staphylococcus epidermidis; experiment: Bactericidal activity against penicillin-resistant Staphylococcus epidermidis measured after 24 hrs by CLSI protocol based method; assay type: functional; summary of the method: as §3
[18] = test system: Staphylococcus epidermidis; experiment: Ratio of MBC to MIC against penicillin-resistant Staphylococcus epidermidis; assay type: functional; summary of the method: as §5
Staphylococcus aureus [19] = experiment: Antibacterial activity against erythromycin-susceptible Staphylococcus aureus ATCC 25923 assessed as bacterial growth inhibition incubated for 24 hrs by CLSI protocol based broth microdilution method; assay type: functional
Enterococcus faecium [20] = experiment: Antibacterial activity against vancomycin-resistant Enterococcus faecium ATCC 51559 assessed as bacterial growth inhibition incubated for 24 hrs by CLSI protocol based broth microdilution method; details: ATCC 51559, 24 h
Staphylococcus aureus [21] = experiment: Ratio of MBC to MIC against erythromycin-susceptible Staphylococcus aureus ATCC 25923; assay type: functional; summary of the method: as §5
Enterococcus faecalis [22] = experiment: Antibacterial activity against vancomycin-susceptible Enterococcus faecalis ATCC 29212 assessed as bacterial growth inhibition incubated for 24 hrs by CLSI protocol based broth microdilution method; assay type: functional
Bacillus subtilis [23] = experiment: Ratio of MBC to MIC against penicillin-susceptible Bacillus subtilis ATCC 9372; assay type: functional
Summary of the method: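 Ratio of MBC to MIC, both measured by broth microdilution in MH broth (37 °C, 24 h); MBC was scored by subculturing clear wells onto tryptic soy agar for 24 h. Following CLSI, a ratio of 4 or less counts as bactericidal.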

Staphylococcus aureus [24] = experiment: Bactericidal activity against erythromycin-susceptible Staphylococcus aureus ATCC 25923 measured after 24 hrs by CLSI protocol based method; assay type: functional; summary of the method: as §3
[25] = biological target: T2, Cell division protein FtsZ (Bacillus subtilis, UniProt A5Z1V5); experiment: Inhibition of FtsZ in Bacillus subtilis assessed as disruption of Z ring formation
T2 sequence (A5Z1V5 whole entry): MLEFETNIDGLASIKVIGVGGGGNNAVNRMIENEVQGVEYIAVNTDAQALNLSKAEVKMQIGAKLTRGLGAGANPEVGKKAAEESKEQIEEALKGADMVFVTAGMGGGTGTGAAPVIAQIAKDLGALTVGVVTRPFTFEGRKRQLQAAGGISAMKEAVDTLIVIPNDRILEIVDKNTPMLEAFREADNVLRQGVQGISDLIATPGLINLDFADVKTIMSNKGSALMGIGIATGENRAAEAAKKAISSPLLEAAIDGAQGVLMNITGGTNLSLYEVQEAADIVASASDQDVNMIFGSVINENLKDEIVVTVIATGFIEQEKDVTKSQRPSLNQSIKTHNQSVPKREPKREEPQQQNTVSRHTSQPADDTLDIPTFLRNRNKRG

Enterococcus faecium [26] = experiment: Antibacterial activity against vancomycin-susceptible Enterococcus faecium ATCC19434 assessed as bacterial growth inhibition incubated for 24 hrs by CLSI protocol based broth microdilution method; details: ATCC19434, 24 h

## CC(=O)NC[C@H]1CN(c2ccc(N3CCOCC3)c(F)c2)C(=O)O1 [LINEZOLID]
Bacillus pumilus [1]
  MIC: 2 µg/mL (≈ 5.93 µM)
Pseudomonas aeruginosa
  MIC: > 64 µg/mL
Streptococcus pyogenes [2]
  MIC: 1 µg/mL (≈ 2.96 µM)
Bacillus subtilis [3]
  MBC: 64 µg/mL (≈ 190 µM)
Bacillus subtilis [4]
  MIC: 0.5 µg/mL (≈ 1.48 µM)
Streptococcus pyogenes [5]
  MIC: 1 µg/mL (≈ 2.96 µM)
[6]
  MIC: 4 µg/mL (≈ 11.9 µM)
Staphylococcus aureus [7]
  MBC: 16 µg/mL (≈ 47.4 µM)
Escherichia coli
  MIC: > 64 µg/mL

## C[n+]1cc2c3c(ccc2c2ccc4cc5c(cc4c21)OCO5)OCO3.[Cl-] [SANGUINARIUM CHLORIDE]
Bacillus pumilus [1]
  MIC: 4 µg/mL
Pseudomonas aeruginosa
  MIC: > 64 µg/mL
Staphylococcus aureus [8]
  MBC: > 64 µg/mL
Streptococcus pyogenes [2]
  MIC: 2 µg/mL
Bacillus subtilis [3]
  MBC: 64 µg/mL
Bacillus subtilis [4]
  MIC: 4 µg/mL
Staphylococcus aureus [9]
  MIC: 16 µg/mL
Staphylococcus aureus [10]
  MIC: 8 µg/mL
Staphylococcus aureus [11]
  Ratio: 8
Enterococcus faecalis [12]
  MIC: 32 µg/mL
Streptococcus pyogenes [5]
  MIC: 2 µg/mL
[13]
  IC50: 12.5 µM
[6]
  MIC: 8 µg/mL
Bacillus pumilus [14]
  MBC: > 64 µg/mL
Bacillus pumilus [15]
  Ratio: >64
Staphylococcus aureus [7]
  MBC: 128 µg/mL
Staphylococcus aureus [16]
  MIC: 8 µg/mL
[17]
  MIC: 64 µg/mL
[18]
  Ratio: 64
Staphylococcus aureus [19]
  MIC: 4 µg/mL
Enterococcus faecium [20]
  MIC: 32 µg/mL
Staphylococcus aureus [21]
  Ratio: >32
Escherichia coli
  MIC: 32 µg/mL
Enterococcus faecalis [22]
  MIC: 16 µg/mL
Bacillus subtilis [23]
  Ratio: 16
Staphylococcus aureus [24]
  MBC: > 64 µg/mL
[25]
  IC50: 2720 nM
Enterococcus faecium [26]
  MIC: 64 µg/mL
